Reference: ChEMBL document CHEMBL1142148, “Antibiotic susceptibility profile of bifidobacteria as affected by oxgall, acid, and hydrogen peroxide stress” (2007)
≈ marks a conversion by molar mass, not a printed value.

Key:
Bifidobacterium animalis [1] = test: Antimicrobial activity against Bifidobacterium animalis ATCC 27536; assay type: functional
Method in brief: (§1)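 Broth microdilution in MRS plus 0.05% L-cysteine-HCl. Mid-log culture adjusted to OD650 0.1, giving about 2.5 × 10^4 to 5.0 × 10^4 CFU/well, then added to twofold serial dilutions of agent. Plates incubated anaerobically at 37°C for 18 h and read at OD650. MIC is the lowest concentration matching the uninoculated blank OD, taken as the median of four repeats.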

Bifidobacterium bifidum [2] = test: Antimicrobial activity against Bifidobacterium bifidum R0071; assay type: functional; method in brief: as §1
Bifidobacterium bifidum [3] = test: Antimicrobial activity against Bifidobacterium bifidum ATCC 15696; assay type: functional; method in brief: as §1
Bifidobacterium bifidum [4] = test: Antimicrobial activity against Bifidobacterium bifidum BB12; assay type: functional; method in brief: as §1
Bifidobacterium breve [5] = test: Antimicrobial activity against Bifidobacterium breve ATCC 15700; assay type: functional; method in brief: as §1
[6] = Antimicrobial activity against Bifidobacterium infantis ATCC 15697; assay type: functional, Bifidobacterium longum subsp. infantis; details: Bifidobacterium longum; method in brief: as §1
Bifidobacterium longum [7] = test: Antimicrobial activity against Bifidobacterium longum ATCC 15708; assay type: functional; method in brief: as §1
Bifidobacterium longum [8] = test: Antimicrobial activity against Bifidobacterium longum R0175; assay type: functional; method in brief: as §1
Bifidobacterium longum [9] = test: Antimicrobial activity against Bifidobacterium longum P/N 601377; assay type: functional; method in brief: as §1
[10] = system: Bifidobacterium pseudolongum; test: Antimicrobial activity against Bifidobacterium pseudolongum ATCC 25562; assay type: functional; method in brief: as §1
[11] = system: Bifidobacterium thermophilum; test: Antimicrobial activity against Bifidobacterium thermophilum ATCC 25866; assay type: functional; method in brief: as §1
Bifidobacterium breve [12] = test: Antimicrobial activity against Bifidobacterium breve R0070; assay type: functional; method in brief: as §1
Bifidobacterium animalis [13] = test: Antimicrobial activity against 60 min 1 M HCl-stressed Bifidobacterium animalis ATCC 27536 after 18 hrs; assay type: functional
Method in brief: (§2)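 Mid-log MRS culture pelleted and resuspended in MRS broth brought to pH 2.0 with 1 M HCl, held anaerobically at 37°C for 60 min, then subcultured in MRS (pH 6.5) for 24 h anaerobically before MIC testing by broth microdilution (as for unstressed cells). Table footnote gives 18 h anaerobic regrowth after the stress. MIC is the median of four repetitions.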

Bifidobacterium bifidum [14] = test: Antimicrobial activity against 60 min 1 M HCl-stressed Bifidobacterium bifidum R0071 after 18 hrs; assay type: functional; method in brief: as §2
Bifidobacterium bifidum [15] = test: Antimicrobial activity against 60 min 1 M HCl-stressed Bifidobacterium bifidum BB12 after 18 hrs; assay type: functional; method in brief: as §2
Bifidobacterium breve [16] = test: Antimicrobial activity against 60 min 1 M HCl-stressed Bifidobacterium breve ATCC 15700 after 18 hrs; assay type: functional; method in brief: as §2
Bifidobacterium breve [17] = test: Antimicrobial activity against 60 min 1 M HCl-stressed Bifidobacterium breve R0070 after 18 hrs; assay type: functional; method in brief: as §2
[18] = Antimicrobial activity against 60 min 1 M HCl-stressed Bifidobacterium infantis ATCC 15697 after 18 hrs; assay type: functional, Bifidobacterium longum subsp. infantis; details: Bifidobacterium longum; method in brief: as §2
Bifidobacterium longum [19] = test: Antimicrobial activity against 60 min 1 M HCl-stressed Bifidobacterium longum ATCC 15707 after 18 hrs; assay type: functional; method in brief: as §2
Bifidobacterium longum [20] = test: Antimicrobial activity against 60 min 1 M HCl-stressed Bifidobacterium longum R0175 after 18 hrs; assay type: functional; method in brief: as §2
Bifidobacterium longum [21] = test: Antimicrobial activity against 60 min 1 M HCl-stressed Bifidobacterium longum P/N 601377 after 18 hrs; assay type: functional; method in brief: as §2
[22] = system: Bifidobacterium pseudolongum; test: Antimicrobial activity against 60 min 1 M HCl-stressed Bifidobacterium pseudolongum ATCC 25562 after 18 hrs; assay type: functional; method in brief: as §2
[23] = system: Bifidobacterium thermophilum; test: Antimicrobial activity against 60 min 1 M HCl-stressed Bifidobacterium thermophilum ATCC 25866 after 18 hrs; assay type: functional; method in brief: as §2
Bifidobacterium animalis [24] = test: Antimicrobial activity against 90 mins oxgall-stressed Bifidobacterium animalis ATCC 27536 after 18 hrs; assay type: functional
Method in brief: (§3)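 Cells pelleted from mid-log MRS culture and resuspended in MRS (initial pH 6.5) with 0.3% (wt/vol) oxgall for 90 min anaerobically at 37°C. They were then regrown in MRS pH 6.5 for 24 h (footnote: 18 h) anaerobically and tested for MIC by the same broth microdilution assay. Median of four repetitions.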

Bifidobacterium bifidum [25] = test: Antimicrobial activity against 90 mins oxgall-stressed Bifidobacterium bifidum R0071 after 18 hrs; assay type: functional; method in brief: as §3
Bifidobacterium bifidum [26] = test: Antimicrobial activity against 90 mins oxgall-stressed Bifidobacterium bifidum ATCC 15696 after 18 hrs; assay type: functional; method in brief: as §3
Bifidobacterium bifidum [27] = test: Antimicrobial activity against 90 mins oxgall-stressed Bifidobacterium bifidum BB12 after 18 hrs; assay type: functional; method in brief: as §3
Bifidobacterium breve [28] = test: Antimicrobial activity against 90 mins oxgall-stressed Bifidobacterium breve ATCC 15700 after 18 hrs; assay type: functional; method in brief: as §3
Bifidobacterium breve [29] = test: Antimicrobial activity against 90 mins oxgall-stressed Bifidobacterium breve R0070 after 18 hrs; assay type: functional; method in brief: as §3
[30] = Antimicrobial activity against 90 mins oxgall-stressed Bifidobacterium infantis ATCC 15697 after 18 hrs; assay type: functional, Bifidobacterium longum subsp. infantis; details: Bifidobacterium longum; method in brief: as §3
Bifidobacterium longum [31] = test: Antimicrobial activity against 90 mins oxgall-stressed Bifidobacterium longum ATCC 15707 after 18 hrs; assay type: functional; method in brief: as §3
Bifidobacterium longum [32] = test: Antimicrobial activity against 90 mins oxgall-stressed Bifidobacterium longum ATCC 15708 after 18 hrs; assay type: functional; method in brief: as §3
Bifidobacterium longum [33] = test: Antimicrobial activity against Bifidobacterium longum ATCC 15707; assay type: functional; method in brief: as §1
Bifidobacterium longum [34] = test: Antimicrobial activity against 90 mins oxgall-stressed Bifidobacterium longum R0175 after 18 hrs; assay type: functional; method in brief: as §3
Bifidobacterium longum [35] = test: Antimicrobial activity against 90 mins oxgall-stressed Bifidobacterium longum P/N 601377 after 18 hrs; assay type: functional; method in brief: as §3
[36] = system: Bifidobacterium pseudolongum; test: Antimicrobial activity against 90 mins oxgall-stressed Bifidobacterium pseudolongum ATCC 25562 after 18 hrs; assay type: functional; method in brief: as §3
[37] = system: Bifidobacterium thermophilum; test: Antimicrobial activity against 90 mins oxgall-stressed Bifidobacterium thermophilum ATCC 25866 after 18 hrs; assay type: functional; method in brief: as §3
Bifidobacterium animalis [38] = test: Antimicrobial activity against 90 mins hydrogen peroxide-stressed Bifidobacterium animalis ATCC 27536 after 18 hrs; assay type: functional
Method in brief: (§4)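 Stress applied for 90 min at 37°C under anaerobic conditions, using MRS (initial pH 6.5) containing H2O2 at each strain's own inhibitory concentration. The H2O2 level was set beforehand by microplate tolerance testing. Challenged cells were regrown in MRS for 24 h (footnote: 18 h) before MIC testing by broth microdilution. Median of four repetitions.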

Bifidobacterium bifidum [39] = test: Antimicrobial activity against 90 mins hydrogen peroxide-stressed Bifidobacterium bifidum R0071 after 18 hrs; assay type: functional; method in brief: as §4
Bifidobacterium bifidum [40] = test: Antimicrobial activity against 90 mins hydrogen peroxide-stressed Bifidobacterium bifidum BB12 after 18 hrs; assay type: functional; method in brief: as §4
Bifidobacterium breve [41] = test: Antimicrobial activity against 90 mins hydrogen peroxide-stressed Bifidobacterium breve ATCC 15700 after 18 hrs; assay type: functional; method in brief: as §4
Bifidobacterium breve [42] = test: Antimicrobial activity against 90 mins hydrogen peroxide-stressed Bifidobacterium breve R0070 after 18 hrs; assay type: functional; method in brief: as §4
Bifidobacterium longum [43] = test: Antimicrobial activity against 90 mins hydrogen peroxide-stressed Bifidobacterium longum ATCC 15707 after 18 hrs; assay type: functional; method in brief: as §4
Bifidobacterium longum [44] = test: Antimicrobial activity against 90 mins hydrogen peroxide-stressed Bifidobacterium longum ATCC 15708 after 18 hrs; assay type: functional; method in brief: as §4
Bifidobacterium longum [45] = test: Antimicrobial activity against 90 mins hydrogen peroxide-stressed Bifidobacterium longum R0175 after 18 hrs; assay type: functional; method in brief: as §4
Bifidobacterium longum [46] = test: Antimicrobial activity against 90 mins hydrogen peroxide-stressed Bifidobacterium longum P/N 601377 after 18 hrs; assay type: functional; method in brief: as §4
[47] = system: Bifidobacterium thermophilum; test: Antimicrobial activity against 90 mins hydrogen peroxide-stressed Bifidobacterium thermophilum ATCC 25866 after 18 hrs; assay type: functional; method in brief: as §4

CN[C@H](CC(C)C)C(=O)N[C@H]1C(=O)N[C@@H](CC(N)=O)C(=O)N[C@H]2C(=O)N[C@H]3C(=O)N[C@H](C(=O)N[C@H](C(=O)O)c4cc(O)cc(O)c4-c4cc3ccc4O)[C@H](O)c3ccc(c(Cl)c3)Oc3cc2cc(c3O[C@@H]2O[C@H](CO)[C@@H](O)[C@H](O)[C@H]2O[C@H]2C[C@](C)(N)[C@H](O)[C@H](C)O2)Oc2ccc(cc2Cl)[C@H]1O [VANCOMYCIN] showed an MIC (Bifidobacterium animalis [1]) of 500 µg/mL (≈ 345 µM), an MIC (Bifidobacterium bifidum [2]) of 500 µg/mL (≈ 345 µM) and an MIC (Bifidobacterium bifidum [3]) greater than 500 µg/mL. The MIC (Bifidobacterium bifidum [4]) was greater than 500 µg/mL, the MIC (Bifidobacterium breve [5]) was greater than 500 µg/mL and the MIC [6] was greater than 500 µg/mL. For the same compound, the MIC (Bifidobacterium longum [7]) was 500 µg/mL (≈ 345 µM), the MIC (Bifidobacterium longum [8]) was 500 µg/mL (≈ 345 µM) and the MIC (Bifidobacterium longum [9]) was greater than 500 µg/mL. It also gave an MIC [10] greater than 500 µg/mL, an MIC [11] greater than 500 µg/mL and an MIC (Bifidobacterium breve [12]) of 500 µg/mL (≈ 345 µM). For the same compound, the MIC (Bifidobacterium animalis [13]) was greater than 500 µg/mL, the MIC (Bifidobacterium bifidum [14]) was greater than 500 µg/mL and the MIC (Bifidobacterium bifidum [15]) was greater than 500 µg/mL. The MIC (Bifidobacterium breve [16]) was greater than 500 µg/mL, the MIC (Bifidobacterium breve [17]) was greater than 500 µg/mL and the MIC [18] was 0.98 µg/mL (≈ 0.676 µM). The MIC (Bifidobacterium longum [19]) was greater than 500 µg/mL, the MIC (Bifidobacterium longum [20]) was 0.98 µg/mL (≈ 0.676 µM) and the MIC (Bifidobacterium longum [21]) was greater than 500 µg/mL. The MIC [22] was 0.98 µg/mL (≈ 0.676 µM), the MIC [23] was greater than 500 µg/mL and the MIC (Bifidobacterium animalis [24]) was 1.9 µg/mL (≈ 1.31 µM). For the same compound, the MIC (Bifidobacterium bifidum [25]) was greater than 500 µg/mL, the MIC (Bifidobacterium bifidum [26]) was greater than 500 µg/mL and the MIC (Bifidobacterium bifidum [27]) was greater than 500 µg/mL. It also gave an MIC (Bifidobacterium breve [28]) greater than 500 µg/mL, an MIC (Bifidobacterium breve [29]) greater than 500 µg/mL and an MIC [30] of 0.98 µg/mL (≈ 0.676 µM). For the same compound, the MIC (Bifidobacterium longum [31]) was greater than 500 µg/mL, the MIC (Bifidobacterium longum [32]) was 0.98 µg/mL (≈ 0.676 µM) and the MIC (Bifidobacterium longum [33]) was 500 µg/mL (≈ 345 µM). It also gave an MIC (Bifidobacterium longum [34]) greater than 500 µg/mL, an MIC (Bifidobacterium longum [35]) greater than 500 µg/mL and an MIC [36] of 0.98 µg/mL (≈ 0.676 µM). For the same compound, the MIC [37] was greater than 500 µg/mL, the MIC (Bifidobacterium animalis [38]) was greater than 500 µg/mL and the MIC (Bifidobacterium bifidum [39]) was greater than 500 µg/mL. The MIC (Bifidobacterium bifidum [40]) was greater than 500 µg/mL, the MIC (Bifidobacterium breve [41]) was greater than 500 µg/mL and the MIC (Bifidobacterium breve [42]) was greater than 500 µg/mL. The MIC (Bifidobacterium longum [43]) was greater than 500 µg/mL, the MIC (Bifidobacterium longum [44]) was greater than 500 µg/mL and the MIC (Bifidobacterium longum [45]) was greater than 500 µg/mL. The MIC (Bifidobacterium longum [46]) was greater than 500 µg/mL and the MIC [47] was greater than 500 µg/mL.
